Laboratory results: ChEMBL document CHEMBL1130108, “Synthesis of nonhydrolyzable analogues of thiazole-4-carboxamide and benzamide adenine dinucleotide containing fluorine atom at the C2' of adenine nucleoside: induction of K562 differentiation and inosine monophosphate dehydrogenase inhibitory activity” (J Med Chem, 1997)
pIC50: −log10 of the molar value. Several values for one entry are separate records, joined by “and”; a condition that tells them apart may be missing. Equal entries are not always repeated.

Columns and labels:
[1] = biological target: Inosine-5'-monophosphate dehydrogenase 2 (Homo sapiens, UniProt P12268); experiment: The compound was assayed to determine the inhibitory activity against human Inosine-5'-monophosphate dehydrogenase 2
K562 [2] = experiment: The ability to induce differentiation in K562 cells was estimated by determining the fraction of benzidine positive cells converted following incubation with the compound.; assay type: functional, Homo sapiens
Procedure, shortened: (§1)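 K562 erythroleukemia cells incubated with analogue; differentiation scored as fraction of benzidine-positive cells; percent benzidine-positive cells normalized by dividing by the analogue concentration applied.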

K562 [3] = experiment: The concentration used to induce differentiation in K562 cells; assay type: functional, cell-based; conditions: Homo sapiens; procedure, shortened: as §1
K562 [4] = experiment: Antiproliferative activity against K562 erythroid leukemic cells was determined.; assay type: functional, cell-based; conditions: Homo sapiens
[5] = Percentage of benzidine positive cells is divided by the concentration used.; assay type: functional; set-up: unit not given here; procedure, shortened: as §1
K562 [6] = experiment: The concentration used.; assay type: functional, cell-based; conditions: Homo sapiens; procedure, shortened: as §1
K562 [7] = experiment: Antiproliferative activity against K562 erythroid leukemic cells was determined; NE=no effect; assay type: functional, cell-based, Homo sapiens

| SMILES | pIC50 [1] | pIC50 (K562 [4]) | IC50 (K562 [7]) | Positive cells (K562 [2]) [%] | Concentration (K562 [3]) [µM] | Concentration [5] | Concentration (K562 [6]) [µM] |
| --- | --- | --- | --- | --- | --- | --- | --- |
| NC(=O)c1csc([C@@H]2O[C@H](COP(=O)(O)CP(=O)(O)OC[C@@H]3O[C@H](n4cnc5c(N)ncnc54)[C@H](F)[C@H]3O)[C@@H](O)[C@H]2O)n1 | 5.22 | 4.15 |  | 9.5 | 14 | 0.7 |  |
| NC(=O)c1cccc([C@@H]2O[C@H](COP(=O)(O)CP(=O)(O)OC[C@@H]3O[C@H](n4cnc5c(N)ncnc54)[C@@H](O)[C@H]3O)[C@@H](O)[C@H]2O)c1 | 6.10 | 4.17 |  |  | 15 | 0.6 and 0.8 | 60 |
| NC(=O)c1csc([C@@H]2O[C@H](COP(=O)(O)CP(=O)(O)OC[C@@H]3O[C@H](n4cnc5c(N)ncnc54)[C@@H](O)[C@H]3O)[C@@H](O)[C@H]2O)n1 | 6.96 | 4.74 |  | 35 | 14.3 |  |  |
| NC(=O)c1cccc([C@@H]2O[C@H](COP(=O)(O)CP(=O)(O)OC[C@@H]3O[C@H](n4cnc5c(N)ncnc54)[C@H](F)[C@H]3O)[C@@H](O)[C@H]2O)c1 | 3.76 |  | Not Active | 9 | 75 | 0.1 |  |

Continued, in another order:

| pIC50 [1] | pIC50 (K562 [4]) | IC50 (K562 [7]) | SMILES | Positive cells (K562 [2]) [%] | Concentration (K562 [3]) [µM] | Concentration [5] | Concentration (K562 [6]) [µM] |
| --- | --- | --- | --- | --- | --- | --- | --- |
| 6.10 | 4.89 |  | NC(=O)c1csc([C@@H]2O[C@H](COP(=O)(O)C(F)(F)P(=O)(O)OC[C@@H]3O[C@H](n4cnc5c(N)ncnc54)[C@H](F)[C@H]3O)[C@@H](O)[C@H]2O)n1 | 40 | 13 | 3.1 |  |
|  | 5.52 |  | NC(=O)c1csc([C@@H]2O[C@H](CO)[C@@H](O)[C@H]2O)n1 [TIAZOFURIN] | 80 | 15 |  |  |
| 5.59 | 5.42 |  | NC(=O)c1csc([C@@H]2O[C@H](COP(=O)(O)OP(=O)(O)OC[C@@H]3O[C@H](n4cnc5c(N)ncnc54)[C@@H](F)[C@H]3O)[C@@H](O)[C@H]2O)n1 | 56 | 13 | 10.4 |  |
| 6.52 | 4.96 |  | NC(=O)c1csc([C@@H]2O[C@H](COP(=O)(O)C(F)(F)P(=O)(O)OC[C@@H]3O[C@H](n4cnc5c(N)ncnc54)[C@@H](O)[C@H]3O)[C@@H](O)[C@H]2O)n1 | 48 | 14 | 3.4 |  |
|  | 5.43 |  | NC(=O)c1csc([C@H]2O[C@@H](COP(=O)(O)OP(=O)(O)OC[C@H]3O[C@@H](n4cnc5c(N)ncnc54)[C@H](O)[C@@H]3O)[C@H](O)[C@@H]2O)n1 | 70 | 15 |  |  |
| 6.15 | 5.49 |  | NC(=O)c1csc([C@@H]2O[C@H](COP(=O)(O)OP(=O)(O)OC[C@@H]3O[C@H](n4cnc5c(N)ncnc54)[C@@H](O)[C@H]3F)[C@@H](O)[C@H]2O)n1 | 26 | 2.5 | 10.4 |  |
